Assay results: ChEMBL document CHEMBL4130632, “Targeting Myeloid Differentiation Using Potent 2-Hydroxypyrazolo[1,5- a]pyridine Scaffold-Based Human Dihydroorotate Dehydrogenase Inhibitors” (J Med Chem, 2018)
pIC50: −log10 of the molar value. One block for each molecule: values may come before it.

Tests used:
Jurkat [1] = assay: Cytotoxicity against human Jurkat T cells assessed as compound concentration required to induce =>30% cell death after 72 hrs by CellTox green assay; format: cell-based
How it was run: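 Jurkat T cells (complete X-VIVO 15, 10% FBS, 37 °C, 5% CO2; passages 5–10, mycoplasma-tested), 5 × 10^3/well. Cells exposed to 0.001–100 μM compound or DMSO vehicle for 72 h. Cell death read by CellTox Green. Value is the concentration giving significant (≥30%) cytotoxicity, mean ± SE of three independent experiments.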

PBMC [2] = assay: Immunosuppressive activity against human PBMC assessed as inhibition of PHA-stimulated cell proliferation preincubated for 2 hrs followed by PHA stimulation for 72 hrs by Hoechst 33258 dye-based fluorescence assay; format: functional
PBMC [3] = assay: Immunosuppressive activity against human PBMC assessed as inhibition of PHA-stimulated cell proliferation preincubated for 2 hrs followed by PHA stimulation for 72 hrs in presence of exogenous uridine by Hoechst 33258 dye-based fluorescence assay; format: functional
Jurkat [4] = assay: Antiproliferative activity against human Jurkat T cells assessed as DNA content after 72 hrs in presence of exogenous uridine by Hoechst 33258 dye-based fluorescence assay; format: functional, cell-based
U-937 = assay: Induction of myeloid differentiation in human U937 cells assessed as increase in CD11b expression level at 0.1 to 1 uM up to 4 days by propidium iodide staining-based flow cytometry; format: functional
How it was run: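 Cells plated at 1 × 10^4 with inhibitor 0.1–10 μM. Differentiation was followed daily by flow cytometry, to day 4 for U937 and day 5 for THP1. Markers were PE-CD11b for U937 and FITC-CD14 for THP1, stained 45 min at 4 °C in PBS/2% BSA/1 mM EDTA. Propidium iodide excluded dead cells. Uridine-rescue (100 μM) samples were read at day 3.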

[5] = Stability of the compound in human serum assessed as compound remaining at 37 degC after 24 hrs by RP-HPLC analysis; format: ADME, cell-free; conditions: read-out: Stability
How it was run: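 Compound from DMSO stock added to human male AB serum (2% cosolvent) and shaken at 37 °C. Samples taken at 0–24 h were deproteinized with 0.1% TFA in acetonitrile, centrifuged and filtered. Analyzed by C18 RP-HPLC (acetonitrile/water 70/30, 0.1% TFA). Value is % unmodified parent at 24 h.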

Jurkat [6] = assay: Antiproliferative activity against human Jurkat T cells assessed as DNA content after 72 hrs by Hoechst 33258 dye-based fluorescence assay; format: functional, cell-based
THP-1 = assay: Induction of myeloid differentiation in human THP1 cells assessed as increase in CD14 expression level at 0.1 to 1 uM up to 4 days by propidium iodide staining-based flow cytometry
[7] = target: Dihydroorotate dehydrogenase (quinone), mitochondrial (Homo sapiens, UniProt Q02127); assay: Inhibition of recombinant N-terminal GST-tagged human DHODH (31 to 395 residues) expressed in Escherichia coli BL21(DE3) assessed as inhibition of DCIP reduction using dihydroorotate as substrate preincubated for 5 mins followed by substrate addition measured after 5 mins
Dihydroorotate dehydrogenase (quinone), mitochondrial, sequence (Q02127 whole entry, the tested form may be a part): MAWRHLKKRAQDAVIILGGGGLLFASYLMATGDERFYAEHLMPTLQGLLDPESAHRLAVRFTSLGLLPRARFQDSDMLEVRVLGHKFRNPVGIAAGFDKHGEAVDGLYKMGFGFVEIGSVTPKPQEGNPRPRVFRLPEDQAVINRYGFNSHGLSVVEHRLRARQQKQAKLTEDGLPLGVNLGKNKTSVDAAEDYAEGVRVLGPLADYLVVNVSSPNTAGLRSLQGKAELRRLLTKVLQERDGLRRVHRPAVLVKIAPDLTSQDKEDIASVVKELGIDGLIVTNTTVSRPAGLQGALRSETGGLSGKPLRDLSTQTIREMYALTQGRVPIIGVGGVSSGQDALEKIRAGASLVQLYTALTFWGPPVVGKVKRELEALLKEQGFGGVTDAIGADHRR

Structure (SMILES): C/C(O)=C(\C#N)C(=O)Nc1ccc(C(F)(F)F)cc1 [TERIFLUNOMIDE]
Activity (Jurkat [1]): 53 µM

Structure (SMILES): Cc1c(-c2ccc(-c3ccccc3F)cc2)nc2ccc(F)cc2c1C(=O)O [BREQUINAR]
pIC50 (PBMC [2]): 5.43 | pIC50 (PBMC [3]): 4.22 | pIC50 (Jurkat [4]): 4.03 | %max (U-937): 40% | remaining at 24 h [5]: 98% | pIC50 (Jurkat [6]): 6.04 | %max (THP-1): 40%

pIC50 [7]: < 5.30
Structure (SMILES): Cn1c(=O)c(C(=O)Nc2c(F)c(F)c(-c3ccccc3)c(F)c2F)c2ccccn21

pIC50 [7]: 7.35
Structure (SMILES): Cn1nc(O)c(C(=O)Nc2c(F)c(F)c(-c3ccccc3)c(F)c2F)n1
